Source: ChEMBL document CHEMBL1131468, “Rigid phencyclidine analogues. Binding to the phencyclidine and sigma 1 receptors” (J Med Chem, 1998)

Assays:
[1] = molecular target: Sigma non-opioid intracellular receptor 1 (Rattus norvegicus, UniProt Q9R0C9); experiment: Inhibition of [3H]NANM binding to sigma receptor obtained from tissue homogenate preparation of fresh whole rat brain minus cerebellum; format: tissue-based
Procedure, shortened: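 Radioligand displacement in homogenate of fresh whole rat brain minus cerebellum. The PCP site was labelled with [3H]TCP and the sigma site with [3H]NANM. IC50 values were read from inhibition curves and converted to Ki with the Cheng-Prusoff equation. Experiments were run in triplicate and reported as mean ± standard deviation of three experiments.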

[2] = Inhibition of [3H]-TCP binding to PCP receptor obtained from tissue homogenate preparation of fresh whole rat brain minus cerebellum

Sequence of Sigma non-opioid intracellular receptor 1 (Q9R0C9 whole entry): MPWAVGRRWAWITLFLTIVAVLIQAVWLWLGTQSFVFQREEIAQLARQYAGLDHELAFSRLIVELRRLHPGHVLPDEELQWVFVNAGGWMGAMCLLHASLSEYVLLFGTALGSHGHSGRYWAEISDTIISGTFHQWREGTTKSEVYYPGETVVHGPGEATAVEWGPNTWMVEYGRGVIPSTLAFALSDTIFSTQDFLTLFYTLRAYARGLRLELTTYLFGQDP

c1ccc2c(c1)C1CCCCC21N1CCCCC1 (stereo not given)
IC50 [1]: 330 nM

c1ccc2c(c1)C1CCC2(N2CCCCC2)CC1
IC50 [1]: 319 nM

c1ccc2c(c1)C1CCC2(N2CCCCC2)C1 (stereo not given)
IC50 [1]: 365 nM

c1ccc(C2(N3CCCCC3)CCCCC2)cc1 [PHENCYCLIDINE]
IC50 [2]: 91 nM

O=C(OCCN1CCOCC1)C1(c2ccccc2)CCCCC1
IC50 [1]: 44 nM
